Results: ChEMBL document CHEMBL5257040, “Discovery of VU2957 (Valiglurax): An mGlu4 Positive Allosteric Modulator Evaluated as a Preclinical Candidate for the Treatment of Parkinson's Disease” (ACS Med Chem Lett, 2019)
Converted amounts (≈) assume the structure as drawn.

Assays:
[1] = Oral bioavailability in CD-1 mouse plasma at 3 mg/kg and measured upto 24 hrs by LC-MS/MS analysis; assay type: ADME, organism-based
In short: (§1)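 Single-dose iv and oral PK in separate arms: mouse 1 mg/kg iv / 3 mg/kg po, SD rat 0.2/3, beagle 0.5/3, cynomolgus 0.2/3 mg/kg. Plasma parameters (Vss, Tmax, F) are means of two to three animals per species.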

[2] = target: Nuclear receptor subfamily 1 group I member 2 (Rattus norvegicus, UniProt Q9R1A7); test: Activation of rat PXR
[3] = Clearance in Beagle dog plasma at 0.5 mg/kg, iv and measured upto 24 hrs by LC-MS/MS analysis; assay type: ADME, organism-based, Canis lupus familiaris
In short: (§2)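 Single intravenous doses: mouse 1 mg/kg, SD rat 0.2 mg/kg, beagle dog 0.5 mg/kg, cynomolgus monkey 0.2 mg/kg. Plasma clearance, Vss and elimination half-life came from the plasma profiles. Values are means of two to three animals.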

[4] = Oral bioavailability in Cynomolgus monkey at 3 mg/kg and measured upto 24 hrs by LC-MS/MS analysis; assay type: ADME, organism-based, Macaca fascicularis; details: in vivo; in short: as §1
[5] = Elimination half life in Sprague-Dawley rat at 0.2 mg/kg, iv and measured upto 24 hrs by LC-MS/MS analysis; assay type: ADME, organism-based; details: in vivo, read-out: beta t1/2 (converted); in short: as §2
[6] = target: Amine oxidase [flavin-containing] A (Homo sapiens, UniProt P21397); test: Binding affinity to MAO-A (unknown origin)
[7] = Clearance in CD-1 mouse plasma at 1 mg/kg, iv and measured upto 24 hrs by LC-MS/MS analysis; assay type: ADME, organism-based; in short: as §2
[8] = Unbound brain-to-plasma concentration ratio in Sprague-Dawley rat at 0.2 mg/kg, iv and measured upto 24 hrs by LC-MS/MS analysis; assay type: ADME, organism-based; details: read-out: K(p,uu,brain)
[9] = Tmax in Beagle dog at 3 mg/kg, po and measured upto 24 hrs by LC-MS/MS analysis; assay type: ADME, organism-based, Canis lupus familiaris; details: in vivo; in short: as §1
[10] = Volume of distribution at steady state in Beagle dog at 0.5 mg/kg, iv and measured upto 24 hrs by LC-MS/MS analysis; assay type: ADME, organism-based, Canis lupus familiaris; details: in vivo, read-out: Vdss; in short: as §1
[11] = Brain to plasma permeability coefficient, Kp in cynomolgus monkey at 0.2 mg/kg, iv and measured upto 1 hrs by LC-MS/MS analysis; assay type: ADME, organism-based, Macaca fascicularis
In short: (§3)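 Total brain to total plasma partition coefficient (Kp) measured in mouse, SD rat and cynomolgus monkey. The unbound ratio (Kp,uu) was corrected with brain homogenate binding. Values are means of two to three animals.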

[12] = AUC (0 to infinity) in Beagle dog at 3 mg/kg, po and measured upto 24 hrs by LC-MS/MS analysis; assay type: ADME, organism-based, Canis lupus familiaris; parameters: time < 24 hrs, dose 3 mg/kg, route po; details: in vivo
In short: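 Single oral 3 mg/kg dose in mouse, SD rat, beagle dog and cynomolgus monkey. Total plasma exposure after the oral dose gave Cmax, Tmax, AUC0-inf and F. Values are means of two to three animals.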

[13] = Tmax in CD-1 mouse plasma at 3 mg/kg, po and measured upto 24 hrs by LC-MS/MS analysis; assay type: ADME, organism-based; in short: as §1
[14] = target: hERG (KCNH2) (Homo sapiens, UniProt Q12809); test: Inhibition of human ERG at 10 uM; assay type: toxicity
In short: (§4)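 Eurofins Cardiac Profiler functional electrophysiology panel of potassium, calcium and sodium cardiac ion channels, including hERG. Compound tested at 10 μM, reported as percent inhibition.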

[15] = target: Cytochrome P450 2C9 (Homo sapiens, UniProt P11712); test: Inhibition of CYP2C9 in human liver microsomes using […] as substrate preincubated for 15 mins followed by NADPH addition and measured after 8 mins by LC/MS/MS analysis; assay type: ADME, Microsome
[16] = Unbound drug concentration in Sprague-Dawley rat brain at 0.2 mg/kg, iv and measured upto 24 hrs by LC-MS/MS analysis; assay type: ADME, organism-based
[17] = target: Cytochrome P450 1A2 (Homo sapiens, UniProt P05177); test: Inhibition of CYP1A2 in human liver microsomes using […] as substrate preincubated for 15 mins followed by NADPH addition and measured after 8 mins by LC/MS/MS analysis; assay type: ADME, Microsome
[18] = Cmax in Sprague-Dawley rat at 10 mg/kg, po administered as spray-dried dispersion formulation and measured after 24 hrs by LC-MS/MS analysis; assay type: ADME, organism-based; parameters: dose 10 mg/kg, time 24 hrs, route po; details: in vivo
In short: (§5)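 Rats were dosed orally at 3, 10 and 30 mg/kg with a spray-dried dispersion of the free base and HPMCP-HP55 polymer (25%/75%), in 30% Dexolve. Total plasma Cmax and AUC were measured, N = 3.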

[19] = Solubility of compound in FaSSGF; assay type: ADME
[20] = target: Metabotropic glutamate receptor 8 (Rattus norvegicus, UniProt P70579); test: Positive allosteric modulator activity at rat mGlu8 in human HEK cells co-expressing […] assessed as increase in by thallium flux preincubated for 2.5 mins followed by gluatamate addition by thallium flux assay; assay type: cell-based
[21] = Unbound brain-to-plasma concentration ratio in cynomolgus monkey at 0.2 mg/kg, iv and measured upto 1 hrs by LC-MS/MS analysis; assay type: ADME, organism-based, Macaca fascicularis; details: read-out: K(p,uu,brain)
[22] = target: Nav1.5 (Homo sapiens, UniProt Q14524); test: Inhibition of Nav1.5 (unknown origin) at 10 uM; assay type: toxicity; in short: as §4
[23] = Brain to plasma permeability coefficient, Kp in CD-1 mouse plasma at 1 mg/kg,iv and measured upto 24 hrs by LC-MS/MS analysis; assay type: ADME, organism-based; in short: as §3
[24] = Cmax in Cynomolgus monkey at 3 mg/kg, po and measured upto 24 hrs by LC-MS/MS analysis; assay type: ADME, organism-based, Macaca fascicularis; parameters: dose 3 mg/kg, time < 24 hrs, route po; details: in vivo
In short: (§6)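 Single oral 3 mg/kg dose in mouse, SD rat, beagle and cyno. Cmax is the peak total plasma concentration. Values are means of two to three animals.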

[25] = Volume of distribution at steady state in Sprague-Dawley rat at 0.2 mg/kg, iv and measured upto 24 hrs by LC-MS/MS analysis; assay type: ADME, organism-based; details: in vivo, read-out: Vdss; in short: as §1
[26] = test system: Rattus norvegicus; test: Reversal of haloperidol-induced catalepsy Sprague-Dawley rat model at 0.3 to 30 mg/kg,po; assay type: functional, organism-based; details: dose 0.3-30 mg/kg
In short: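 Sprague-Dawley rats received haloperidol 1.5 mg/kg i.p. to induce catalepsy, with the compound dosed orally at 0.3–30 mg/kg. Groups were 8–10 rats and compared with vehicle + haloperidol (p < 0.05). MED = lowest oral dose giving significant reversal.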

[27] = target: Metabotropic glutamate receptor 4 (Homo sapiens) (UniProt Q14833); test: Positive allosteric modulator activity at human mGlu4 in Chinese hamster CHO cells co-expressing Gqi5 assessed as maximum increase in calcium flux preincubated for 2.5 mins followed by gluatamate addition and measured for 2 mins by Fluo-4 AM dye based calcium mobilization assay; assay type: cell-based; details: filed as positive allosteric modulator, time 4.5 min
[28] = Protein binding in human plasma assessed as fraction unbound incubated for 4 hrs by equilibrium dialysis based LC/MS/MS analysis; assay type: ADME, cell-free
[29] = Oral bioavailability in Beagle dog at 3 mg/kg and measured upto 24 hrs by LC-MS/MS analysis; assay type: ADME, organism-based, Canis lupus familiaris; details: in vivo; in short: as §1
[30] = Cmax in Beagle dog at 3 mg/kg, po and measured upto 24 hrs by LC-MS/MS analysis; assay type: ADME, organism-based, Canis lupus familiaris; parameters: dose 3 mg/kg, time < 24 hrs, route po; details: in vivo; in short: as §6
[31] = AUC in Sprague-Dawley rat at 3 mg/kg, po administered as spray-dried dispersion formulation and measured after 24 hrs by LC-MS/MS analysis; assay type: ADME, organism-based; parameters: dose 3 mg/kg, time 24 hrs, route po; details: in vivo; in short: as §5
[32] = target: Metabotropic glutamate receptor 4 (Rattus norvegicus) (UniProt P31423); test: Positive allosteric modulator activity at rat mGlu4 in human HEK cells co-expressing […] assessed as maximum increase in by thallium flux preincubated for 2.5 mins followed by gluatamate addition and measured for 2 mins by thallium flux assay; assay type: cell-based; details: filed as positive allosteric modulator, time 4.5 min

Sequence of Nav1.5 (Q14524 whole entry): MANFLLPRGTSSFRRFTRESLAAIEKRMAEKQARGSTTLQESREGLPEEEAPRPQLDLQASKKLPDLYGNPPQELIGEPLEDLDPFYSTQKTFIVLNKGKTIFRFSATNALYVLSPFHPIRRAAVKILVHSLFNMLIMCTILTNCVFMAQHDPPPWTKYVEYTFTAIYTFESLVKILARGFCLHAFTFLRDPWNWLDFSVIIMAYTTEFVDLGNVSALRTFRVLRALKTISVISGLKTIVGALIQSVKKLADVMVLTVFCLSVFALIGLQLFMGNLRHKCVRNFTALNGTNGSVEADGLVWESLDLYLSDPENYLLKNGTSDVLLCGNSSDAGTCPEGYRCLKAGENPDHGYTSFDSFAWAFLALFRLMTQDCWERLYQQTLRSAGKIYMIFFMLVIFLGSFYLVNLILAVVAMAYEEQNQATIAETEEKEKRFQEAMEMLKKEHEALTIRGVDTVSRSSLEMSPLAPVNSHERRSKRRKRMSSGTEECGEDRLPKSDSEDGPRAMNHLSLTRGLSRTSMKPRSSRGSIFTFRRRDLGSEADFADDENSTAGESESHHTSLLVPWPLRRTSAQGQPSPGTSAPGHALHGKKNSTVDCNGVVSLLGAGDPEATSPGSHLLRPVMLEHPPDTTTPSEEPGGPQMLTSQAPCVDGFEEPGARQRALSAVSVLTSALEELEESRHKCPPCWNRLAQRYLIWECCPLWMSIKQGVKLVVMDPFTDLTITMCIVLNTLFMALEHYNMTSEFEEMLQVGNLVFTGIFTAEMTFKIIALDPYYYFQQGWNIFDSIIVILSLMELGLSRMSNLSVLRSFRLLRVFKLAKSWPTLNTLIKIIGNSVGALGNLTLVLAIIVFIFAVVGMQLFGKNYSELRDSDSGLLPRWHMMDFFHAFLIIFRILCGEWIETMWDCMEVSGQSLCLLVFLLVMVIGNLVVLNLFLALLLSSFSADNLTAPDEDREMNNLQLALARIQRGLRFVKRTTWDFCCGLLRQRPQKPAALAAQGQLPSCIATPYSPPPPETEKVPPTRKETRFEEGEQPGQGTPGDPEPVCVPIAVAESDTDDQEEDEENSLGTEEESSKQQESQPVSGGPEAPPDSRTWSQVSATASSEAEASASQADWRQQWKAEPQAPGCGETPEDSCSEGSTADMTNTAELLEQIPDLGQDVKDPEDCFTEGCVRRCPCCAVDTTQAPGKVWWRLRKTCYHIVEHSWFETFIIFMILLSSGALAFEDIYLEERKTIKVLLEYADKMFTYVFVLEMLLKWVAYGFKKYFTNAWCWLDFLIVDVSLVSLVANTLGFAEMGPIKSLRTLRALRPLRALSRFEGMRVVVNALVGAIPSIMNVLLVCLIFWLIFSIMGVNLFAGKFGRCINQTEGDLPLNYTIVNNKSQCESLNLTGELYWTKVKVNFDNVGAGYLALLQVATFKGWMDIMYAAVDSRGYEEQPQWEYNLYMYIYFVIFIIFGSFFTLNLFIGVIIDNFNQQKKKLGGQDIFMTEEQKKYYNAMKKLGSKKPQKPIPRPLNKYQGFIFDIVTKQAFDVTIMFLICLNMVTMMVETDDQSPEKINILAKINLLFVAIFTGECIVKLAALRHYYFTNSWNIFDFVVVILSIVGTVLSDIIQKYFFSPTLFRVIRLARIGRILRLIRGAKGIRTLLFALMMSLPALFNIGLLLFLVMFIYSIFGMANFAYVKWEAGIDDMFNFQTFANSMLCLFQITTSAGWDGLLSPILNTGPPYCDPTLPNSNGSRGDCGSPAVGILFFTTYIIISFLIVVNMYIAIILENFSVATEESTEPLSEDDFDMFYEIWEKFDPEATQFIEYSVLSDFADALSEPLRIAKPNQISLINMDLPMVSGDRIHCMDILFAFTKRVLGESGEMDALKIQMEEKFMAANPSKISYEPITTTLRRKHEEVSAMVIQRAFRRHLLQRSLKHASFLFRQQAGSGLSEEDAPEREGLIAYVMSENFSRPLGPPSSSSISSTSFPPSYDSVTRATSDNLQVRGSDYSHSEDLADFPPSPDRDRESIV
Sequence of hERG (KCNH2) (Q12809 whole entry): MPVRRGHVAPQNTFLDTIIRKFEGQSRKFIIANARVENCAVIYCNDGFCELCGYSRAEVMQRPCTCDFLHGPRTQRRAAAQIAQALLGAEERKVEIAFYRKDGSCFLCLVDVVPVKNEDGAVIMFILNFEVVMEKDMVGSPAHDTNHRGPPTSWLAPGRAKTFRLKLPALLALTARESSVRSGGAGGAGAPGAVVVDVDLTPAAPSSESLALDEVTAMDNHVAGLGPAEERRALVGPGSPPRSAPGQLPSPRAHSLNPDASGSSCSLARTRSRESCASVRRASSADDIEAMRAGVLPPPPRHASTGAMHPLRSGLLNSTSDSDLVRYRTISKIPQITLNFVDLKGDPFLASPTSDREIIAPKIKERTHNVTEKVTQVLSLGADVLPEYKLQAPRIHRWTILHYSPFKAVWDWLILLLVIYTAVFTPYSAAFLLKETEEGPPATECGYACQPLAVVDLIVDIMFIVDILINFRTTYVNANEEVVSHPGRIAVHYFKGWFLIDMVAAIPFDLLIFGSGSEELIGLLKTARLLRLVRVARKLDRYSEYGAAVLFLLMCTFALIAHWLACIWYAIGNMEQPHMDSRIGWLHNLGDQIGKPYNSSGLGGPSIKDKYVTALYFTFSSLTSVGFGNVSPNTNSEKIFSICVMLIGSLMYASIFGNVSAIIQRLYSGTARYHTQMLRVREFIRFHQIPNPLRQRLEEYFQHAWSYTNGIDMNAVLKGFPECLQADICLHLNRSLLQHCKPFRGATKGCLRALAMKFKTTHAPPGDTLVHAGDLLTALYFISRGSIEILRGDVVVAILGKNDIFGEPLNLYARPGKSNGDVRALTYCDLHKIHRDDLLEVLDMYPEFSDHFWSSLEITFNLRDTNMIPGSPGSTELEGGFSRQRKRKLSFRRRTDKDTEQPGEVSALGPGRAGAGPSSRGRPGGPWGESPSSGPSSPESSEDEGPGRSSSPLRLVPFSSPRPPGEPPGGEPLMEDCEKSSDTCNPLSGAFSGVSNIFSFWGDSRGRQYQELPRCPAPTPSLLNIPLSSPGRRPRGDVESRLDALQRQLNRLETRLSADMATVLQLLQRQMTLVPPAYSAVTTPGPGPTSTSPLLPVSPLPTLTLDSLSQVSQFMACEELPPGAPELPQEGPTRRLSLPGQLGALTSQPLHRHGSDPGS
Sequence of Amine oxidase [flavin-containing] A (P21397 whole entry): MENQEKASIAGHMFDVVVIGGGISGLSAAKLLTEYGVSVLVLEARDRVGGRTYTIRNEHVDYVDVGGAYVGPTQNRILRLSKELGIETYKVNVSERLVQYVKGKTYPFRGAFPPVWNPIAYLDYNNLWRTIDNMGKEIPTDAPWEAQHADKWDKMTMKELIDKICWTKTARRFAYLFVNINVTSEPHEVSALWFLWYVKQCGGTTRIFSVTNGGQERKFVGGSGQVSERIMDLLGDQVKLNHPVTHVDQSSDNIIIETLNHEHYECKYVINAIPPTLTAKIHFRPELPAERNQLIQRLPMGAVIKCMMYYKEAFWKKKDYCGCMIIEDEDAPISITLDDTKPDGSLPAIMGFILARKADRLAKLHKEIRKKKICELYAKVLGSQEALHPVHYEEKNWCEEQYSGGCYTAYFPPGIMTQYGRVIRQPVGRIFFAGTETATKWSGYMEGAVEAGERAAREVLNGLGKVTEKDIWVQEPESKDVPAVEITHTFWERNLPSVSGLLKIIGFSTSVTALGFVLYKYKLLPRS
Sequence of Metabotropic glutamate receptor 4 (Homo sapiens) (Q14833 whole entry): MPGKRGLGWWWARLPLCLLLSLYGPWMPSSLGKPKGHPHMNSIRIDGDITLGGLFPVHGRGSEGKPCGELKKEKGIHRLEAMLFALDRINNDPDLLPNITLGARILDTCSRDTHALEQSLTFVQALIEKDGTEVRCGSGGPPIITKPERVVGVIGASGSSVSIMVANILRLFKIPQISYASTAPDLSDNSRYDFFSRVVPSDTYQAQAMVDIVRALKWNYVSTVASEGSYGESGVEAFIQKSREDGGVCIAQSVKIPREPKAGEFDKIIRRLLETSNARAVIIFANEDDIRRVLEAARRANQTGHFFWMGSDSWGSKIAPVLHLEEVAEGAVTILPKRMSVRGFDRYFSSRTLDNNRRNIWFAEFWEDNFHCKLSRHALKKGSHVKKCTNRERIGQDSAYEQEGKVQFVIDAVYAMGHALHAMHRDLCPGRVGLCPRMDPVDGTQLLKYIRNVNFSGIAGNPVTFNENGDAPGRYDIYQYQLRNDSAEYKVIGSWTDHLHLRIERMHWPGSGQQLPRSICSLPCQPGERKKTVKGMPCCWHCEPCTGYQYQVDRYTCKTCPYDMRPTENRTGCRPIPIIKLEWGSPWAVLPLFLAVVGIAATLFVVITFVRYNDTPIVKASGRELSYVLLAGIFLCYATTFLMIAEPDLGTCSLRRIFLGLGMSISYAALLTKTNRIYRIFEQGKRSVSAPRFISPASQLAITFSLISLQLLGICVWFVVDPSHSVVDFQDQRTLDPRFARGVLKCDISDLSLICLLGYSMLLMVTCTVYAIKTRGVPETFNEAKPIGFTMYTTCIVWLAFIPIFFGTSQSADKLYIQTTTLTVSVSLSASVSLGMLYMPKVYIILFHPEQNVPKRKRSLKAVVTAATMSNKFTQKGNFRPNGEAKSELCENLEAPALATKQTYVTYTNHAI
Sequence of Cytochrome P450 2C9 (P11712 whole entry): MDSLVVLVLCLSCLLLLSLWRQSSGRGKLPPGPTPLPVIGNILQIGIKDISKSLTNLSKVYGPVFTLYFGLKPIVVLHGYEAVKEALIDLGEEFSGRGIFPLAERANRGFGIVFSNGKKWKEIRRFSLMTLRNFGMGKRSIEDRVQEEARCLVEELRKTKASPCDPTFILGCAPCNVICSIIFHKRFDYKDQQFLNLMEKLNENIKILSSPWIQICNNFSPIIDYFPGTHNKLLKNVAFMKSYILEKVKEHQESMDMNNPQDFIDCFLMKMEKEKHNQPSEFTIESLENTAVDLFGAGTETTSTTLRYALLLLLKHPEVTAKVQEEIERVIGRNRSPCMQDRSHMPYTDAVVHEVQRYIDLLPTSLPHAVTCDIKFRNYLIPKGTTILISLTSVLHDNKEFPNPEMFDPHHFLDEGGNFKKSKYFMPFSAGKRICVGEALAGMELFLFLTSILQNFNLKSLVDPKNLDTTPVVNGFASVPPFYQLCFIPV

bioavailability [1]: 79%
Activity [2]: Not Active
clearance [3]: 31.6 mL/min/kg
bioavailability [4]: 31.6%
half-life [5]: 63 min
EC50 [6]: > 30 µM
clearance [7]: 78.3 mL/min/kg
Kp uu at 24 h [8]: 0.09
Tmax [9]: 1 h
Vd [10]: 4.3 L/kg
Kp at 1 h [11]: 1.24
AUC(0-inf) [12]: 1.82 µM·h
Tmax [13]: 25.2 min
IC50 [15]: > 30 µM
fraction unbound at 24 h [16]: > 0.001
IC50 [17]: 1500 nM
Cmax [18]: 2050 nM
solubility [19]: 9 µg/mL (≈ 27.3 µM)
EC50 [20]: > 10 µM
Kp uu at 1 h [21]: 0.07
Kp at 24 h [23]: 0.78
Cmax [24]: 260 nM
Vd [25]: 3 L/kg
Emax [27]: 92.6%
fraction unbound at 4 h [28]: 0.016
bioavailability [29]: 37.5%
Cmax [30]: 490 nM
AUC at 24 h [31]: 5.92 µM·h
Emax [32]: 132%
Structure (SMILES): FC(F)(F)c1nccc2cc(Nc3n[nH]c4ncccc34)ccc12
inhibition at 10 µM [14]: < 50%
inhibition at 10 µM [22]: < 50%
Activity [26]: Dose-Dependent Effect
